Here are results for six compounds from ChEMBL document CHEMBL1144558, “Potent anticancer activities of novel aminophenol analogues against various cancer cell lines” (2007).

Calls of active or inactive are those of the source. The rule behind the calls is not given here.

The test system of one experiment is HepG2. In words: Growth inhibition of human HepG2 cells at 4 uM after 68 hrs relative to control. The conditions noted are these: HepG2, 68 h. The experiment is classed as functional. In outline:
(§1)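 Adherent cells trypsinized, seeded at 0.5 × 10^4 cells/ml in RPMI 1640 with 10% FBS (maintenance medium also 10 mM HEPES pH 7.3), 37 °C, 5% CO2. Compound (4 µM) added after 1 day; 68 h exposure. Viable cells by MTT; % net growth = (treated − initial absorbance)/(control − initial absorbance) × 100. Mean of ≥3 (MCF-7 lines) or ≥4 (DU-145, HepG2) measurements.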

In experiment [1] the test system is HL-60. Briefly: Growth inhibition of human HL60 cells at 4 uM after 72 hrs relative to control. The experiment is classed as functional. To be noted: HL-60, 72 h.
Experiment [2] concerns MCF7. In words: Growth inhibition of human estrogen receptor deficient adriamycin-resistant MCF7 cells at 4 uM after 68 hrs relative to control. The experiment is classed as functional. The conditions noted are these: MCF7, 68 h. In outline: as §1
In the next experiment the test system is DU-145. In words: Growth inhibition of human DU145 cells at 4 uM after 68 hrs relative to control. The conditions noted are these: DU-145, 68 h. The experiment is classed as functional. In outline: as §1
Experiment [3] relates to MCF7. Briefly: Growth inhibition of human estrogen receptor expressing MCF7 cells at 4 uM after 68 hrs relative to control. The experiment is classed as functional. To be noted: MCF7, 68 h. The gist of the method: as §1
In experiment [4] the test system is HL-60. Briefly: Induction of apoptosis in human HL60 cells assessed as DNA fragmentation at 4 uM after 20 hrs. The format is functional, cell-based. The gist of the method:
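Cells at 2 × 10^5 cells/ml in RPMI/10% FBS treated 20 h with 4 µM compound (DMSO control). Washed in PBS pH 7.2, lysed with proteinase K, RNase A and 1% SDS at 37 °C for 30 min, then NaI/isopropanol DNA extraction at 60 °C. DNA run on 2% agarose gel, stained with ethidium bromide, scored for ladder.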

As for `CC1=C(/C=C/C(C)=C/C=C/C(C)=C/C(=O)O)C(C)(C)CCC1` [TRETINOIN], the inhibition at 4 µM with HepG2 is 13%; with HL-60 [1], 42%; in the experiment on MCF7 [2] it was 12%; in the experiment with DU-145, 46%; with MCF7 [3], 74%.
Regarding `CCCCCCCCCCCC(=O)Nc1ccc(O)cc1`, the inhibition at 4 µM stood at 22% in the experiment with HepG2; 6% in the experiment on HL-60 [1]; 21% in the experiment on MCF7 [2]; 41% with DU-145; 22% in the experiment with MCF7 [3].
For `CC1=C(/C=C/C(C)=C/C=C/C(C)=C/C(=O)Nc2ccc(O)cc2)C(C)(C)CCC1` [FENRETINIDE], the inhibition at 4 µM in the experiment with HepG2 worked out at 27%; in the experiment with HL-60 [1], 55%; with MCF7 [2], 60%; with DU-145, 41%; in the experiment on MCF7 [3], 62%.
Turning to `CCCCCCCCCCNc1ccc(O)cc1`, the inhibition at 4 µM with HepG2 is 17%; in the experiment on HL-60 [1] it was 66%; in the experiment on MCF7 [2], 100%; with DU-145, 66%; in the experiment on MCF7 [3], 57%. For the same compound, the result in the experiment on HL-60 [4] was Active.
Regarding `CCCCCCCCCCCCNc1ccc(O)cc1`, the inhibition at 4 µM came out at 13% with HepG2; 72% in the experiment on HL-60 [1]; 100% in the experiment on MCF7 [2]; 73% in the experiment with DU-145; 66% in the experiment on MCF7 [3]. For the same compound, the result in the experiment on HL-60 [4] was Active.
For the compound `CCCCCCCCCC(=O)Nc1ccc(O)cc1`, the inhibition at 4 µM with HepG2 amounted to 26%; in the experiment on HL-60 [1] it was 6%; in the experiment with MCF7 [2] it was 23%; in the experiment on DU-145, 51%; in the experiment with MCF7 [3], 30%.

For orientation: inhibition means the relative decrease from the control value, in per cent. Higher therefore signals strong suppression.
